Source: PubChem BioAssay (several laboratories)
A selection: hits, their analogues and other compounds. The true share with any hit is near 8.2%.
M1 agonist – M1 muscarinic receptor agonism; B-score at 10 µM; CHO-M1 cells, Fluo-4 calcium fluorescence, agonist mode; stronger effect = higher value; 64,000 compounds, 3% hits; AID 626;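 active = fluorescence rise, raw or as B-score row- and column-corrected plate score, outside the 99.7% band of its plate's samples, either direction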
D1 allo mod – allosteric modulators of human D1 dopamine receptor; P21728; HEK293 D1, CRE-luciferase, dopamine EC30 potentiation; actives deviate in either direction; B-score at 10 µM; 58,000 compounds, 5.9% hits;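 active = luminescence count or its row- and column-corrected plate score outside the 99.7% band of the plate's sample wells, on either side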
M1 antagonist – M1 muscarinic receptor (rat) antagonism. B-score at 10 µM. P08482. 64,000 compounds, 3.4% hits. CHO-M1 cells, Fluo-4 calcium, ACh EC80 antagonist mode; stronger effect = lower value. AID 628;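 active = calcium fluorescence response, raw or row-and-column corrected B-score, differing from the plate sample mean either way at a set confidence level, mostly lower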
RORA act – activators of human nuclear receptor RORA | P35398 | CHO-K1 Gal4-RORA LBD luciferase reporter, luminescence; percent increase over mock-subtracted basal signal | activation, % at 10 µM | 65,000 compounds, 1.5% hits;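 active = activation above the mean of all tested compounds plus 3 SD, cut at about 49% in these data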;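 also: 0% = DMSO-treated RORA cells and 100% = added signal equal to DMSO minus mock-transfected cells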
HePTP inh – human HePTP phosphatase inhibition. P35236. recombinant HePTP phosphatase activity, OD absorbance. inhibition, % at 20 µM. 110,000 compounds, 0.64% hits. AID 521; in the data active = inhibition above about 50%;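 also: plate controls were vehicle for no effect and reference inhibitor for full effect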
SF1 activator – activators of human nuclear receptor SF-1; Q13285; CHO-K1 Gal4-SF-1 LBD luciferase reporter; % increase over DMSO SF-1-specific signal; activation, % at 10 µM; 65,000 compounds, 1.9% hits;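 active = activation above the mean activation of all tested compounds plus 3 SD, cut at about 50% in these data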
Target sequence (Q13285 whole entry, looked up, the tested form may be a part): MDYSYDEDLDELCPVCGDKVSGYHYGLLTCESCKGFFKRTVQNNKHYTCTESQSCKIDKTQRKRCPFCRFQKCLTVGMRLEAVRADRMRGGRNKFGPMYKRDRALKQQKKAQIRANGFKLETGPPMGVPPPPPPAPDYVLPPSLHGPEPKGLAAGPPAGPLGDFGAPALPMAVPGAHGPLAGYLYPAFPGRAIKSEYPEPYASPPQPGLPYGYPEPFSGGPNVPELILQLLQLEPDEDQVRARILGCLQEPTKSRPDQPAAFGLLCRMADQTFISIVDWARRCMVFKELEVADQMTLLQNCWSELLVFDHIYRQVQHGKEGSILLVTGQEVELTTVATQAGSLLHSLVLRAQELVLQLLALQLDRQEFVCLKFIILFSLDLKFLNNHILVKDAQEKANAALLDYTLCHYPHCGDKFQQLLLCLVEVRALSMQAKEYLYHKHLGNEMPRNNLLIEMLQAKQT
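material = CHO-K1 cells with Gal4–hSF-1 LBD chimera plus Gal4-driven luciferase | compound = 10 µM single point, 1% DMSO | incubation = 20 h compound exposure at 37 °C after 1 h cell settling | measured by = SteadyLite luciferase luminescence | evaluation = percent activation relative to DMSO median and mock-transfected background | control set = DMSO negative control and −SF1 background wells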
The depositor's hits bear a star; nt = no result given.

SMILES	M1 agonist	D1 allo mod	M1 antagonist	RORA act	HePTP inh	SF1 activator
CC(=O)NC1C(=O)N=C(SCc2ccccc2)NC1=O (stereo not given)	nt	0.0046	nt	nt	2	nt
Cc1ccc2c(c1)c1ncnc(N3CCC4(CC3)OCCO4)c1n2C	0.3	2	0.1	62*	1	67*
COc1ccc(C2C=C(c3ccc(Br)cc3)Nc3nc(N4C(=O)CCC4=O)nn32)cc1 (stereo not given)	21*	-0.8	0.25	-2	-15	-17
COc1ccc2[nH]c3ccccc3c2c1	2.2	0.72	0.022	0	8	-12
Nc1nonc1-c1noc(CCCN2C(=O)c3ccccc3C2=O)n1	-0.083	0.78	0.78	40	2	50*
COc1ccc(N2CCN(c3nc4c(c(=O)[nH]c(=O)n4C)n3Cc3ccccc3Cl)CC2)cc1	-0.36	1.1	-0.032	7	2	-1
Nc1nc(-c2nc3ccccc3[nH]2)cs1	-0.23	-2.8*	0.24	7	9	23
CSc1nsc(SCC(=O)Nc2ccccn2)n1	-0.71	-0.03	-0.14	-5	-2	8
Cc1nnc2c3cnn(-c4ccc(Cl)cc4)c3ncn12	1.8	-0.09	-0.23	65*	5	25
O=C(/C=C/c1cccc([N+](=O)[O-])c1)Nc1cccc(NC(=O)c2ccccc2Cl)c1	nt	nt	nt	nt	2	nt
CC1(C)Cc2c(sc(NC(=O)C3(c4ccccc4)CCCC3)c2C#N)CO1	nt	nt	nt	nt	106*	nt
CCOC(=O)C1CCCN(Cc2nc(N)nc(Nc3ccc(Cl)cc3)n2)C1 (stereo not given)	0.33	0.21	-0.086	0	4	-4
CCOc1ccccc1NC(=O)C(=O)NCCc1ccccc1	nt	nt	nt	nt	5	nt
COc1nc(C#N)c(N2CCOCC2)o1	-1.1	0.041	1.3	0	11	-1
O=C(Nc1cccc(Oc2ccc(C(=O)O)c(C(=O)O)c2)c1)c1ccc(-c2ccccc2)cc1	nt	nt	nt	nt	102*	nt
O=C(c1ccc(CN2CCOCC2)cc1)N1CCC(Cc2ccccc2)CC1	-0.082	-3.3*	0.029	-8	8	6
O=C(COc1ccccc1[N+](=O)[O-])Nc1ccc(-c2nc3ncccc3o2)cc1	nt	nt	nt	nt	65*	nt
Clc1ccccc1-c1nc(-c2cccnc2)no1	1.2	-1.5*	0.99	40	5	47
O=C(O)c1cccc2c1NC(c1ccc([N+](=O)[O-])cc1)C1CC=CC21 (stereo not given)	nt	nt	nt	nt	103*	nt
CN1CCN(/C=N/c2sc3c(c2C#N)CCCCC3)CC1	0.47	-0.93	0.48	34	-8	54*
O=C(O)c1cccc2c1NC(c1ccc(Cl)cc1)C1CC=CC21 (stereo not given)	nt	nt	nt	nt	104*	nt
CCOC(=O)c1ccc(N2C(=O)c3n[nH]c(C)c3C2c2ccco2)cc1 (stereo not given)	0.18	0.08	0.58	-4	-4	-6
CCn1c(-c2ccc(N)cc2)nc2ccccc21	0.5	-0.81	1.2	50*	4	37
Cc1cccc(NC(=O)c2ccc(S(=O)(=O)N3CCCCC3)cc2)n1	-2.6*	0.48	-2.4	26	10	4
CC(C)CC(=O)N1CCC(Cc2ccccc2)CC1	nt	nt	nt	nt	10	nt
SMILES	M1 agonist	D1 allo mod	M1 antagonist	RORA act	HePTP inh	SF1 activator
O=C(O)CNS(=O)(=O)c1ccc(F)cc1	0.16	-0.52	0.11	12	8	-9
CCOc1cccc2cc(C(=O)NCc3cccnc3)c(=O)oc12	-1	0.84	-0.16	16	8	4
O=C(CN(C(=O)CNS(=O)(=O)c1ccccc1)C1CCCC1)NCC1CCCO1 (stereo not given)	-0.14	-1.1	0.66	-11	7	15
CCOC(=O)C1CCN(Cc2c(F)cccc2Cl)CC1	-0.75	0.24	0.13	-17	6	-11
CN1C(=O)CC(N2CCN(C(=O)CN3CCCC3)CC2)C1=O (stereo not given)	nt	-2.7*	nt	-5	-6	6
CCOc1cc(C2Nc3ccccc3NC3=C2C(=O)CC(c2ccc(OC)cc2)C3)ccc1OC(C)=O (stereo not given)	nt	nt	nt	nt	-7	nt
CSc1nc2n(n1)C(c1cc(Br)ccc1F)C(C(=O)N(C)C)=C(C)N2 (stereo not given)	0.13	-0.41	1.6*	-16	5	-5
CC(=O)c1cccc(NC(=O)NC2CCCCC2)c1	-0.068	-0.1	-0.06	33	13	-4
Cc1ccc2c(COC(=O)C3=COCCO3)cc(=O)oc2c1	-1.4	-4.8*	0.02	38	-10	67*
COc1ccc(NC(C)=O)cc1NC(=O)CN1CCN(CC(=O)Nc2ccc(Cl)cc2)CC1	-1	0.47	-0.21	10	10	2
O=C(COc1ccc2cc(-c3nc4ccccc4s3)c(=O)oc2c1)OCc1ccccc1	nt	nt	nt	nt	6	nt
